Consider one molecule from ChEMBL document CHEMBL4393708, “Pyridinylimidazoles as dual glycogen synthase kinase 3β/p38α mitogen-activated protein kinase inhibitors” (Eur J Med Chem, 2019).

In data set [1] the target is Tyrosine-protein kinase ABL1 (Homo sapiens) (UniProt P00519). As to the kind of experiment: Inhibition of recombinant human ABL1 at 1 uM using Ulight-TK peptide as substrate measured after 30 mins in presence of ATP by LANCE assay relative to control.
Data set [2] has as its target Aurora kinase A (Homo sapiens) (UniProt O14965). As to the kind of experiment: Inhibition of recombinant human Aurora A at 1 uM using Ulight-RRRSLLE substrate incubated for 15 mins in presence of ATP by LANCE assay relative to control. On the technique in general: TR-FRET usually uses a lanthanide donor and a delayed reading to cut background.
In data set [3] the target is Calcium/calmodulin-dependent protein kinase type II subunit alpha (Homo sapiens) (UniProt Q9UQM7). As to the kind of experiment: Inhibition of human recombinant CAMKA2A at 1 uM using Ulight-CGSGSGRPRTSSFAEG as substrate measured after 30 mins by LANCE assay relative to control. The method in brief: (§1)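 Kinase panel run by an outside provider (Eurofins Cerep) in a LANCE assay, single test concentration of 1 µM, results as percent inhibition.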

In data set [4] the target is Mitogen-activated protein kinase 1 (Homo sapiens) (UniProt P28482). As to the kind of experiment: Inhibition of human recombinant ERK2 at 1 uM using Ulight-CFFKNIVTPRTPPPSQGK-amide as substrate measured after 15 mins in presence of ATP by LANCE assay relative to control. An outline of the steps:
as §1

The target in data set [5] is Serine/threonine-protein kinase Nek2 (Homo sapiens) (UniProt P51955). Put plainly: Inhibition of human recombinant NEK2 at 1 uM using Ulight-FLGFTYVAP as substrate measured after 60 mins in presence of ATP by LANCE assay relative to control. The method in brief: as §1
Data set [6] deals with Mitogen-activated protein kinase 14 (Homo sapiens, UniProt Q16539). Put plainly: Inhibition of human recombinant SAPK2A at 1 uM using Ulight-CFFKNIVTPRTPPPSQGK-amide as substrate measured after 30 mins in presence of ATP by LANCE assay relative to control. The method in brief: as §1
Data set [7] in a line: Metabolic stability in human liver microsomes assessed as parent compound remaining after 20 mins by LC-MS analysis relative to control. Type of data set: ADME, Microsome. As to conditions: read-out: Stability. A general note: Liver microsomes are a subcellular fraction often used to study metabolism.
For data set [8], the target named is T1, Glycogen synthase kinase-3 beta (Homo sapiens, UniProt P49841). As to the kind of experiment: Competitive inhibition of human recombinant full length GSK3beta using YRRAAVPPSPSLSRHSSPHQ(pS)EDEEE as substrate preincubated with enzyme for 10 mins followed by substrate and 500 uM ATP addition measured after 60 mins by ADP-Glo luminescence assay. An outline of the steps:
(§2)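 Recombinant human GSK3β at 0.58 ng/µL with 0.2 µg/µL substrate G50-58; ATP at 25 µM, 100 µM or 500 µM, each as its line states. Compounds in serial dilutions were preincubated with kinase for 10 min at rt. Substrate/ATP was then added and the reaction ran 60 min at rt. ADP-Glo reagent 60 min, detection reagent 30 min, then luminescence read (500 ms integration).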
A general note: ADP-Glo first removes unused ATP, then detects ADP through luciferase.

Data set [9] has as its target Serine/threonine-protein kinase PLK1 (Homo sapiens) (UniProt P53350). As to the kind of experiment: Inhibition of human recombinant PLK1 at 1 uM using Ulight-FLGFTYVAP as substrate measured after 60 mins in presence of ATP by LANCE assay relative to control. The method in brief: as §1
In data set [10] the target is T1, Glycogen synthase kinase-3 beta. Put plainly: Competitive inhibition of human recombinant full length GSK3beta using YRRAAVPPSPSLSRHSSPHQ(pS)EDEEE as substrate preincubated with enzyme for 10 mins followed by substrate and 25 uM ATP addition measured after 60 mins by ADP-Glo luminescence assay. The method in brief:
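Compounds in serial dilutions were preincubated with kinase for 10 min at rt. Substrate/ATP was then added and the reaction ran 60 min at rt. ADP-Glo reagent 60 min, detection reagent 30 min, then luminescence read (500 ms integration).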

The nature of data set [11]: Ratio of drug concentration in RjOrl:Swiss CD-1 mouse brain at 10 mg/kg, iv to IC50 for human recombinant full length GSK3beta. The following applies: in vivo. Type of data set: ADME, organism-based. An outline of the steps: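 Adult male mice received a single 10 mg/kg intravenous dose. After the final plasma sample at 2 h, the mice were sacrificed and brains dissected. Brain concentration was measured by LC-MS and related to the in vitro IC50 values for GSK3β and p38α.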

Data set [12] concerns the target Proto-oncogene tyrosine-protein kinase Src (Homo sapiens) (UniProt P12931). As to the kind of experiment: Inhibition of human recombinant SRC at 1 uM using Ulight-Poly GAT[EAY(1:1:1)]n as substrate measured after 10 mins in presence of ATP by LANCE assay relative to control. An outline of the steps: as §1
The target of data set [13] is Ephrin type-A receptor 3 (Homo sapiens) (UniProt P29320). As to the kind of experiment: Inhibition of human recombinant EPHA3 at 1 uM using Ulight-TK peptide as substrate measured after 60 mins in presence of ATP by LANCE assay relative to control. The method in brief: as §1
In data set [14] the target is Protein kinase C beta type (Homo sapiens) (UniProt P05771). As to the kind of experiment: Inhibition of human recombinant PKCbeta at 1 uM using CREBtide as substrate measured after 15 mins in presence of ATP by LANCE assay relative to control. The method in brief:
as §1

The target of the next data set is hERG (KCNH2) (Homo sapiens, UniProt Q12809). As to the kind of experiment: Inhibition of tracer Red binding to human ERG expressed in membranes at 10 uM after 4 hrs by fluorescence polarization assay relative to control. As to conditions: membranes expressing human ERG, probe tracer Red.
Data set [15] deals with Serine/threonine-protein kinase PAK 2 (Homo sapiens) (UniProt Q13177). As to the kind of experiment: Inhibition of human recombinant PAK2 at 1 uM using Ulight-RRRSLLE as substrate measured after 60 mins in presence of ATP by LANCE assay relative to control. The method in brief: as §1
The target in data set [16] is Inhibitor of nuclear factor kappa-B kinase subunit alpha (Homo sapiens) (UniProt O15111). Put plainly: Inhibition of human recombinant IKKalpha at 1 uM using Ulight-IKappaB-alpha as substrate measured after 30 mins in presence of ATP by LANCE assay relative to control. The method in brief: as §1
Data set [17] can be described thus: Metabolic stability in human liver microsomes assessed as parent compound remaining after 240 mins by LC-MS analysis relative to control. Type of data set: ADME, Microsome. The following applies: read-out: Stability.
Data set [18] has as its target High affinity nerve growth factor receptor (Homo sapiens) (UniProt P04629). Put plainly: Inhibition of human recombinant TRKA at 1 uM using Ulight-Poly GAT[EAY(1:1:1)]n as substrate measured after 10 mins in presence of ATP by LANCE assay relative to control. The method in brief:
as §1

In data set [19] the target is Interleukin-1 receptor-associated kinase 4 (Homo sapiens) (UniProt Q9NWZ3). Put plainly: Inhibition of human recombinant IRAK4 at 1 uM using Ulight-FLGFTYVAP as substrate measured after 90 mins in presence of ATP by LANCE assay relative to control. The method in brief:
as §1

The next data set deals with Cytochrome P450 2C19 (Homo sapiens, UniProt P33261). Put plainly: Inhibition of human recombinant CYP2C19 expressed in baculovirus infected insect cells using EOMCC as substrate in presence of NADPH by fluorimetric analysis relative to control. It is filed as ADME. The following applies: recombinant enzyme.
The target in data set [20] is Fibroblast growth factor receptor 1 (Homo sapiens) (UniProt P11362). Put plainly: Inhibition of human recombinant FGFR at 1 uM using Ulight-CAGAGAIETDKEYYTVKD as substrate measured after 60 mins in presence of ATP by LANCE assay relative to control. An outline of the steps: as §1
The target in data set [21] is T1, Glycogen synthase kinase-3 beta. As to the kind of experiment: Competitive inhibition of human recombinant full length GSK3beta using YRRAAVPPSPSLSRHSSPHQ(pS)EDEEE as substrate preincubated with enzyme for 10 mins followed by substrate and 100 uM ATP addition measured after 60 mins by ADP-Glo luminescence assay. The method in brief:
as §2

T1 sequence (P49841 whole entry): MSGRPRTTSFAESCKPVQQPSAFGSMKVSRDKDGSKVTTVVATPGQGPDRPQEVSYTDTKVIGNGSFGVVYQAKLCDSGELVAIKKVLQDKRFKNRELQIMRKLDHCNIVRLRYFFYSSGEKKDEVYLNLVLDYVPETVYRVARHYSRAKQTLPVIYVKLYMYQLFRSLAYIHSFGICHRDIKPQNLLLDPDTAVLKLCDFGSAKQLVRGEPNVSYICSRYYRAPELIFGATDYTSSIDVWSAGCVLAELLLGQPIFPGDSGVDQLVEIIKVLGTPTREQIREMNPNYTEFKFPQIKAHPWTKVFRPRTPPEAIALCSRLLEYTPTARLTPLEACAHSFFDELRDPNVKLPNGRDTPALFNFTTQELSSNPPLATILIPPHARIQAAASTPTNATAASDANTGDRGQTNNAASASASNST
Chain of Tyrosine-protein kinase ABL1 (Homo sapiens) (P00519 whole entry): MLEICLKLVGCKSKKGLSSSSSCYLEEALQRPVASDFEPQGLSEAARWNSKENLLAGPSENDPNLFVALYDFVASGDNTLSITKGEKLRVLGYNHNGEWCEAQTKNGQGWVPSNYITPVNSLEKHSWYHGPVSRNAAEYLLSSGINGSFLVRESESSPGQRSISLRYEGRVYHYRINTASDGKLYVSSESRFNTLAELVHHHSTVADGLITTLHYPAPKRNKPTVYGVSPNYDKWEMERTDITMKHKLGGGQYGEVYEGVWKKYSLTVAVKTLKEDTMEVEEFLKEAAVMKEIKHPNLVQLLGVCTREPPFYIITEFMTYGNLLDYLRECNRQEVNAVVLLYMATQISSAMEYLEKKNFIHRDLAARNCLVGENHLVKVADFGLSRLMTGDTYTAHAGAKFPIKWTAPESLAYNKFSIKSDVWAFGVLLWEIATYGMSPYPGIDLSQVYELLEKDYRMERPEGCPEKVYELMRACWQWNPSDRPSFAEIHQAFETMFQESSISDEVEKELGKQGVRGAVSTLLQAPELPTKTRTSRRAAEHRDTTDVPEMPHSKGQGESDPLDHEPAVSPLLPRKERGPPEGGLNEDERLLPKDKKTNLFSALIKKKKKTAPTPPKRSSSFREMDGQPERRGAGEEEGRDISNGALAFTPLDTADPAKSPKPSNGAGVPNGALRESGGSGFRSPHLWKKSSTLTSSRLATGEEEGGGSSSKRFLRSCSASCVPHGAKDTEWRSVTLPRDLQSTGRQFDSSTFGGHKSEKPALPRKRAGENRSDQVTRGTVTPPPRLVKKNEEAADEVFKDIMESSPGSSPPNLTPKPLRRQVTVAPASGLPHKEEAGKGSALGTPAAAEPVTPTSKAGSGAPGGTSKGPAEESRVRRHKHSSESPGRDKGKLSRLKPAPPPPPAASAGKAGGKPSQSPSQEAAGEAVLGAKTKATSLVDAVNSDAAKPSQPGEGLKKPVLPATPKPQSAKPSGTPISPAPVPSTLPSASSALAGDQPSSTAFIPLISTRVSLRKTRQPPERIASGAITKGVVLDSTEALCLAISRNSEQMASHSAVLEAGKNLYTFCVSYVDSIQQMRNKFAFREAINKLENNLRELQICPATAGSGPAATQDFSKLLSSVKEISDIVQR
Chain of Mitogen-activated protein kinase 1 (Homo sapiens) (P28482 whole entry): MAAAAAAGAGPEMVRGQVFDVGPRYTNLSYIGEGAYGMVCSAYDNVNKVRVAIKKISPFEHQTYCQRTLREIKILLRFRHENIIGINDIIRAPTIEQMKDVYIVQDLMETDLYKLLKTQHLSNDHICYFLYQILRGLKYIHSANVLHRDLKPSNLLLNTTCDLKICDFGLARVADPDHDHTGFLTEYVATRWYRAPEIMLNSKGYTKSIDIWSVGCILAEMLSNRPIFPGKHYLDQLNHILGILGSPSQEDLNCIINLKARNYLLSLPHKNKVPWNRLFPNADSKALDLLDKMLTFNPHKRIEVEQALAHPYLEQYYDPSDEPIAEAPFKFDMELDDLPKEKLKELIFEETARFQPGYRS
Chain of hERG (KCNH2) (Q12809 whole entry): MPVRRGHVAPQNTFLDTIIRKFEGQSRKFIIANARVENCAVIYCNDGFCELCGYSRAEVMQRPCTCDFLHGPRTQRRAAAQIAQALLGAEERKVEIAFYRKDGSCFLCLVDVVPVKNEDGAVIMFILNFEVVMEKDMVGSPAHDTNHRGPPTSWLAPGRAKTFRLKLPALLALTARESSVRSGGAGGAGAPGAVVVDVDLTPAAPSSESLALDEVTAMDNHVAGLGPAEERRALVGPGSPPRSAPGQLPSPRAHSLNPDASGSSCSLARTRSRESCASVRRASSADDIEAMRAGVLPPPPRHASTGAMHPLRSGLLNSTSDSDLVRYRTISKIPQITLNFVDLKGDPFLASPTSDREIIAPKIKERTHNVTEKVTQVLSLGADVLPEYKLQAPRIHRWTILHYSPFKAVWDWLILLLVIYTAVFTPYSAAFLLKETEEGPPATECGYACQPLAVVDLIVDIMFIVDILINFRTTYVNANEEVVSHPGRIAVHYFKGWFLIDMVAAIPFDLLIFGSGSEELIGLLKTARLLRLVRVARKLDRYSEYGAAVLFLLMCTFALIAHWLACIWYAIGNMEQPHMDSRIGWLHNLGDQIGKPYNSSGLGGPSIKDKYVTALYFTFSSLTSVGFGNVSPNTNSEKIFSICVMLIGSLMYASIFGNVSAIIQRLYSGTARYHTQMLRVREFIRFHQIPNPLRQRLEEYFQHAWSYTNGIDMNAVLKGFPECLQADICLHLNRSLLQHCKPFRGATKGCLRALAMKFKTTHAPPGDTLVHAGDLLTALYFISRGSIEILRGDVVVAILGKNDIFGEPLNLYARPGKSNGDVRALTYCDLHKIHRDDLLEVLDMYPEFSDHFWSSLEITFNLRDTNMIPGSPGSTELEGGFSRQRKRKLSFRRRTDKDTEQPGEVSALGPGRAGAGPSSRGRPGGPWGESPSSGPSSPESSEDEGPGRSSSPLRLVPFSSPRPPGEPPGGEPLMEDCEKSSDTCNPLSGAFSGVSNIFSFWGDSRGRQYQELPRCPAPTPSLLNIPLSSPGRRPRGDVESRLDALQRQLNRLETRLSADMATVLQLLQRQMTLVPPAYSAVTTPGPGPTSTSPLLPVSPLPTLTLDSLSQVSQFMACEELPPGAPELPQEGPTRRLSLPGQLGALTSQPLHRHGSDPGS
Chain of Interleukin-1 receptor-associated kinase 4 (Homo sapiens) (Q9NWZ3 whole entry): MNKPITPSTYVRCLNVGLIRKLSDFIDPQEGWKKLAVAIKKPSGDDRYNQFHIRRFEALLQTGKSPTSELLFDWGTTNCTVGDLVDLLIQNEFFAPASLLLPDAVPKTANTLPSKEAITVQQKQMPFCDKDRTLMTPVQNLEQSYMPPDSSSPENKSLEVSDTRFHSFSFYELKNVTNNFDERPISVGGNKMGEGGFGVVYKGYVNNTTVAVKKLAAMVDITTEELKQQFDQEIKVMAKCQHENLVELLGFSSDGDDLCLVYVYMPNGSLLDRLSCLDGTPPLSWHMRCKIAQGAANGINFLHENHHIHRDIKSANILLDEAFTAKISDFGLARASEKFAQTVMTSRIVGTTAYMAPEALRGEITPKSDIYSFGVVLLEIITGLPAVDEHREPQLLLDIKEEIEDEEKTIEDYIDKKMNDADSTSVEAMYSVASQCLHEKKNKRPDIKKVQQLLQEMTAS
Chain of Ephrin type-A receptor 3 (Homo sapiens) (P29320 whole entry): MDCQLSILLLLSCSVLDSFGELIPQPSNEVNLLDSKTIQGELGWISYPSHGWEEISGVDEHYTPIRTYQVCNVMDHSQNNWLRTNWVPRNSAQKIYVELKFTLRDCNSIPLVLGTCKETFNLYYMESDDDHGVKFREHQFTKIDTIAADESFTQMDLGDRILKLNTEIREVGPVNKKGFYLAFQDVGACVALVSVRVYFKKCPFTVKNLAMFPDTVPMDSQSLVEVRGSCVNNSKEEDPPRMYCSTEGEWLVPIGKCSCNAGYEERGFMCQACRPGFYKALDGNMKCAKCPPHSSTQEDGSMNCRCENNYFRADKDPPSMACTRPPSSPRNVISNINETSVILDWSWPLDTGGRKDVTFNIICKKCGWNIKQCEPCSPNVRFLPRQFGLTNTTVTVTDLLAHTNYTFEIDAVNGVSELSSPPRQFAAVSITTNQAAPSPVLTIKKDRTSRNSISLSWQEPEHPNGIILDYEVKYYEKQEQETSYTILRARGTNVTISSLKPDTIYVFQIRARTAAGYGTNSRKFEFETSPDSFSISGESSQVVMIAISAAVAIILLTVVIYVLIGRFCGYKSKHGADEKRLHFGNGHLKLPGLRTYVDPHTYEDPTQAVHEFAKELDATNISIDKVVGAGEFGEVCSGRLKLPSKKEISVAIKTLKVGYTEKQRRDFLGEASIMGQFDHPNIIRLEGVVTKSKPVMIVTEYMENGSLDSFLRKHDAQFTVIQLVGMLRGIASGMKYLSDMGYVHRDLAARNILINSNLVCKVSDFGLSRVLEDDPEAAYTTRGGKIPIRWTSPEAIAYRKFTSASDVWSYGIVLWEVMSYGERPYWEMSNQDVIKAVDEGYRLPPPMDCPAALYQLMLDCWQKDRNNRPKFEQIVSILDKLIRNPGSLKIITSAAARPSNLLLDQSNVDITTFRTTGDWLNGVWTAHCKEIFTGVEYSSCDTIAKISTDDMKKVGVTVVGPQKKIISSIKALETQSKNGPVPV
Chain of Serine/threonine-protein kinase PAK 2 (Homo sapiens) (Q13177 whole entry): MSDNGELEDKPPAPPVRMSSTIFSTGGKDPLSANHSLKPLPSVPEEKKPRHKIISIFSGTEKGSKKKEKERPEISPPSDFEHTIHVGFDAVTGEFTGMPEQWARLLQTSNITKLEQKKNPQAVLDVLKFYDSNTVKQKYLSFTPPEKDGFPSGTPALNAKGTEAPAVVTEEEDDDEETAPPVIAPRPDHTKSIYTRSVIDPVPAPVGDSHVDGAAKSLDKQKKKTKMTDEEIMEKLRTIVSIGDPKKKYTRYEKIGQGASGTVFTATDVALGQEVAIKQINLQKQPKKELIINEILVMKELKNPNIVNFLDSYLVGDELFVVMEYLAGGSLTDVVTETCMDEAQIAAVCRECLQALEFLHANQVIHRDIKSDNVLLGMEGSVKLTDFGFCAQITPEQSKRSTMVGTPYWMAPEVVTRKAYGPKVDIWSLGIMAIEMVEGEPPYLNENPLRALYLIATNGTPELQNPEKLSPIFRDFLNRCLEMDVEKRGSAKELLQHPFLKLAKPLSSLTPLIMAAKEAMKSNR

A word on the inhibition: it is the relative decrease from the control value, in per cent. For orientation: IC50 means the midpoint of a concentration-inhibition curve. As to `CCc1nc(-c2ccc(F)cc2)c(-c2ccnc(NC(=O)C3CC3)c2)[nH]1`, the inhibition was 91.5% in data set [1]; 2.76% in data set [2]; -2.55% in data set [3]; 10.9% in data set [4]; -1.98% in data set [5]; 93.6% in data set [6]. The inhibition is 2.78% in data set [9]; 51.6% in data set [12]; 76.6% in data set [13]; 10.7% in [14]; 5.58% in data set [15]; -2.16% in data set [16]. Further, the inhibition in data set [18] is 10.6%; in data set [19], 2.96%; in data set [20], 47%. In addition, the remaining at 20 min in [7] was determined as 93.4%. The IC50 in data set [8] was 492 nM; in data set [10], 35 to 45.6 nM; in data set [21], 108 nM. Besides, in data set [11], the Ratio is given as 1.1. The inhibition at 4 h, 10 µM on hERG (KCNH2) worked out at 43.3%. Moreover, in data set [17], the remaining at 4 h was determined as 98.3%. On Cytochrome P450 2C19, the “inhibition (INH)” value is on record as 81.7%.
